Measurements reported in ChEMBL document CHEMBL2062375, “Discovery of an orally efficacious inhibitor of anaplastic lymphoma kinase” (J Med Chem, 2012).

Tests used:
[1] = AUC in SCID mouse at 1 mg/kg, iv; type: ADME, organism-based; parameters: dose 1 mg/kg, route intravenous; conditions: plasma
In short: (§1)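 Mouse PK. IV via the lateral tail vein in 3% DMSO/30% Solutol/67% PBS, or oral gavage in 100% PEG400, 100 μL dose volume, after an overnight fast. Trunk blood was taken from three mice per time point over 6 h. Plasma was acetonitrile-precipitated and analysed by LC-MS/MS. Parameters were derived noncompartmentally.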

[2] = Plasma clearance in CD-1 mouse at 1 mg/kg, iv; type: ADME, organism-based; parameters: dose 1 mg/kg, route intravenous
In short: (§2)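 Mouse IV PK: lateral tail vein dosing, 100 μL in 3% DMSO/30% Solutol/67% PBS; trunk blood from three mice per time point over 6 h. Plasma precipitated with acetonitrile, drug quantified by LCMS/MS against internal standard; noncompartmental analysis.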

[3] = Volume of distribution in CD-1 mouse at 1 mg/kg, iv; type: ADME, organism-based; parameters: dose 1 mg/kg, route intravenous; conditions: in vivo; in short: as §2
[4] = Plasma clearance in Sprague-Dawley rat at 1 mg/kg, iv; type: ADME, organism-based; parameters: dose 1 mg/kg, route intravenous
In short: (§3)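 IV PK: rats via lateral tail vein (1 mL/kg; 3% DMSO/30% Solutol/67% PBS), serial tail-vein blood over 6 h. Dogs and monkeys via saphenous vein (0.5 mL/kg in 40% HPβCD), femoral-vein blood over 24 h. Acetonitrile protein precipitation, LCMS/MS; noncompartmental parameters from individual animals, n = 3, mean ± SEM.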

[5] = Volume of distribution in Sprague-Dawley rat at 1 mg/kg, iv; type: ADME, organism-based; parameters: dose 1 mg/kg, route intravenous; conditions: in vivo; in short: as §3
[6] = Half life in Beagle dog at 1 mg/kg, iv; type: ADME, organism-based, Canis lupus familiaris; parameters: dose 1 mg/kg, route intravenous; conditions: in vivo
In short: (§4)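 Dog and monkey PK. IV 0.5 mL/kg in 40% HPβCD via the saphenous vein. Oral dosing was 1 mL/kg by gavage in dogs and 2 mL/kg by nasogastric tube in monkeys, after an overnight fast. Serial femoral-vein blood was taken into heparin over 24 h. Plasma was acetonitrile-precipitated and analysed by LC-MS/MS. Parameters were noncompartmental, n = 3, mean ± SEM.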

[7] = Plasma clearance in Beagle dog at 1 mg/kg, iv; type: ADME, organism-based, Canis lupus familiaris; parameters: dose 1 mg/kg, route intravenous; in short: as §3
[8] = AUC in Beagle dog at 1 mg/kg, iv; type: ADME, organism-based, Canis lupus familiaris; parameters: dose 1 mg/kg, route intravenous; conditions: plasma; in short: as §4
[9] = Plasma clearance in cynomolgus monkey at 1 mg/kg, iv; type: ADME, organism-based, Macaca fascicularis; parameters: dose 1 mg/kg, route intravenous; in short: as §3
[10] = Volume of distribution in cynomolgus monkey at 1 mg/kg, iv; type: ADME, organism-based, Macaca fascicularis; parameters: dose 1 mg/kg, route intravenous; conditions: in vivo; in short: as §3
[11] = Cmax in SCID mouse at 10 mg/kg, po; type: ADME, organism-based; parameters: dose 10 mg/kg, route oral; conditions: in vivo; in short: as §1
[12] = AUC in SCID mouse at 10 mg/kg, po; type: ADME, organism-based; parameters: dose 10 mg/kg, route oral; conditions: plasma; in short: as §1
[13] = Cmax in CD-1 mouse at 10 mg/kg, po; type: ADME, organism-based; parameters: dose 10 mg/kg, route oral; conditions: in vivo; in short: as §1
[14] = Half life in CD-1 mouse at 10 mg/kg, po; type: ADME, organism-based; parameters: dose 10 mg/kg, route oral; conditions: in vivo; in short: as §1
[15] = Cmax in Sprague-Dawley rat at 10 mg/kg, po; type: ADME, organism-based; parameters: dose 10 mg/kg, route oral; conditions: in vivo
In short: (§5)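 Rat PK. IV via the lateral tail vein, 1 mL/kg in 3% DMSO/30% Solutol/67% PBS, or oral gavage at 5 mL/kg in 40% HPβCD, after an overnight fast. Serial tail-vein blood was taken into heparin over 6 h. Plasma was acetonitrile-precipitated and analysed by LC-MS/MS. Parameters were noncompartmental, n = 3, mean ± SEM.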

[16] = AUC in Sprague-Dawley rat at 10 mg/kg, po; type: ADME, organism-based; parameters: dose 10 mg/kg, route oral; conditions: plasma; in short: as §5
[17] = Oral bioavailability in Sprague-Dawley rat at 10 mg/kg; type: ADME, organism-based; conditions: in vivo
In short: (§6)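 PK: overnight-fasted animals. Rat oral gavage 5 mL/kg in 40% HPβCD, serial tail-vein blood over 6 h. Dog oral gavage 1 mL/kg, monkey nasogastric 2 mL/kg, femoral-vein blood over 24 h. Plasma protein-precipitated with acetonitrile, LCMS/MS with internal standard; noncompartmental analysis, individual animals n = 3, mean ± SEM.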

[18] = Tmax in Beagle dog at 10 mg/kg, po; type: ADME, organism-based, Canis lupus familiaris; parameters: dose 10 mg/kg, route oral; conditions: in vivo; in short: as §6
[19] = Half life in Beagle dog at 10 mg/kg, po; type: ADME, organism-based, Canis lupus familiaris; parameters: dose 10 mg/kg, route oral; conditions: in vivo; in short: as §4
[20] = AUC in Beagle dog at 10 mg/kg, po; type: ADME, organism-based, Canis lupus familiaris; parameters: dose 10 mg/kg, route oral; conditions: plasma; in short: as §4
[21] = Oral bioavailability in Beagle dog at 10 mg/kg; type: ADME, organism-based, Canis lupus familiaris; conditions: in vivo; in short: as §6
[22] = Cmax in cynomolgus monkey at 10 mg/kg, po; type: ADME, organism-based, Macaca fascicularis; parameters: dose 10 mg/kg, route oral; conditions: in vivo; in short: as §4
[23] = Tmax in cynomolgus monkey at 10 mg/kg, po; type: ADME, organism-based, Macaca fascicularis; parameters: dose 10 mg/kg, route oral; conditions: in vivo; in short: as §6
[24] = Cmax in rat at 100 mg/kg, po; type: ADME, organism-based; parameters: dose 100 mg/kg, route oral; conditions: in vivo
In short: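 Rat oral dose escalation at 10, 30, 55 and 100 mg/kg. Gavage at 5 mL/kg in 40% HPβCD after an overnight fast. Serial tail-vein blood was drawn into heparinized tubes. Plasma was protein-precipitated with acetonitrile and assayed by LC-MS/MS. Cmax and AUC0–12 were derived noncompartmentally; n = 2 at 10 mg/kg.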

[25] = Plasma concentration in SCID/beige mouse xenografted with human KARPAS299 cells expressing NPM-ALK at 10 mg/kg, po bid after 2 hrs post last dose by LC-MS/MS analysis; type: ADME, organism-based, KARPAS-299; parameters: dose 10 mg/kg, route oral
In short: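 Female SCID/beige mice (6–8 weeks), Karpas-299 cells implanted sc in left flank; at ~600 mm³ randomized (8–10/group), dosed orally in PEG400, 100 μL, b.i.d. for 12 days. Body weight every 2–3 days; plasma and tumor sampled 2 h after final dose, drug by LCMS/MS; Mann–Whitney rank sum statistics.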

[26] = Drug level in SCID mouse tumor xenografted with human KARPAS299 cells expressing NPM-ALK at 30 mg/kg, po after 24 hrs by LC-MS/MS analysis; type: ADME, organism-based, Neoplasm, KARPAS-299; parameters: dose 30 mg/kg, route oral; conditions: read-out: Drug uptake
Focal adhesion kinase 1 = Focal adhesion kinase 1 (Homo sapiens, UniProt Q05397); assay: Inhibition of human FAK
In short: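 Commercial activity-assay panel of 259 kinases. Each kinase was first screened at 1 μM, and those inhibited by ≥90% went on to full IC50 determination.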

[27] = molecular target: Tyrosine-protein kinase Fes/Fps (Homo sapiens, UniProt P07332); assay: Inhibition of human Fes
In short: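 Millipore KinaseProfiler activity assays on a 259-kinase panel; kinases inhibited by ≥90% at 1 μM then taken to full IC50 determination.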

[28] = molecular target: Ribosomal protein S6 kinase alpha-1 (Homo sapiens, UniProt Q15418); conditions: 1 uM
[29] = molecular target: Ribosomal protein S6 kinase alpha-3 (Homo sapiens, UniProt P51812); conditions: 1 uM
[30] = molecular target: Ribosomal protein S6 kinase alpha-6 (Homo sapiens, UniProt Q9UK32); conditions: 1 uM
Activated CDC42 kinase 1 = Activated CDC42 kinase 1 (Homo sapiens, UniProt Q07912); conditions: 1 uM
[31] = molecular target: NUAK family SNF1-like kinase 1 (Homo sapiens) (UniProt O60285); conditions: 1 uM
[32] = molecular target: Serine/threonine-protein kinase Chk2 (Homo sapiens, UniProt O96017); conditions: 1 uM
[33] = molecular target: Vascular endothelial growth factor receptor 3 (Homo sapiens, UniProt P35916); conditions: 1 uM
[34] = molecular target: Mitogen-activated protein kinase kinase kinase kinase 2 (Homo sapiens) (UniProt Q12851); conditions: 1 uM
[35] = molecular target: Mitogen-activated protein kinase 8 (Homo sapiens, UniProt P45983); conditions: 1 uM
Sequence of Mitogen-activated protein kinase 8 (P45983 whole entry): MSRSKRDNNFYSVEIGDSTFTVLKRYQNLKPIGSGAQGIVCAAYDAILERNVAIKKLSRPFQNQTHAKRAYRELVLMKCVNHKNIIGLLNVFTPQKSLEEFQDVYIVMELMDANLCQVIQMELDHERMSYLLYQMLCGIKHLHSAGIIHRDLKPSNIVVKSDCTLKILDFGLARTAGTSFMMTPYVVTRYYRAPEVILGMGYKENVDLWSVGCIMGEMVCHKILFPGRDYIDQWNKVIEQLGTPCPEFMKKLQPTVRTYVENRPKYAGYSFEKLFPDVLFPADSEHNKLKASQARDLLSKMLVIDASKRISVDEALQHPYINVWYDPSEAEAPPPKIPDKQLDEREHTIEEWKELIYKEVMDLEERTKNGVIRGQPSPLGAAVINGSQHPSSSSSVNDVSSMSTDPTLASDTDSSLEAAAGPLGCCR

Sequence of Tyrosine-protein kinase Fes/Fps (P07332 whole entry): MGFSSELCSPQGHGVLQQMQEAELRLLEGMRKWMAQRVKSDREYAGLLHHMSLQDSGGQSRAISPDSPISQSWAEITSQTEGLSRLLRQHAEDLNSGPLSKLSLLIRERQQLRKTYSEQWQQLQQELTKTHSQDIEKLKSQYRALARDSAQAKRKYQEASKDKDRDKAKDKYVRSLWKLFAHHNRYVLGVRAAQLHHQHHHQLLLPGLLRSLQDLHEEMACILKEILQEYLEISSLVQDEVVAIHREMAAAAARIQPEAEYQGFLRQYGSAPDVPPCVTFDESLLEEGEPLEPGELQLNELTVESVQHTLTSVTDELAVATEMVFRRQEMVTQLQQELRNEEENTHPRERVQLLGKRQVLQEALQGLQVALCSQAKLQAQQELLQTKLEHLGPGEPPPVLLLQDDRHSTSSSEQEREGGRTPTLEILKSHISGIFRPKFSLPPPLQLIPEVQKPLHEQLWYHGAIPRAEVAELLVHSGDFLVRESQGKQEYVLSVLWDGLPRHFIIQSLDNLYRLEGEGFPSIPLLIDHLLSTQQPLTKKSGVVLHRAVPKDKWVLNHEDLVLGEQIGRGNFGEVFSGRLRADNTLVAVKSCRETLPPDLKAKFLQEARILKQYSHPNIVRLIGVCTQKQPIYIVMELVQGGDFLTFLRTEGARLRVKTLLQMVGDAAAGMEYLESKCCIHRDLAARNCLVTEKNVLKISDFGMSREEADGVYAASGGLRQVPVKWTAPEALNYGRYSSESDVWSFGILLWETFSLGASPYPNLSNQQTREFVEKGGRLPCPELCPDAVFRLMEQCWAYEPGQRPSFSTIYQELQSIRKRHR
Sequence of Mitogen-activated protein kinase kinase kinase kinase 2 (Homo sapiens) (Q12851 whole entry): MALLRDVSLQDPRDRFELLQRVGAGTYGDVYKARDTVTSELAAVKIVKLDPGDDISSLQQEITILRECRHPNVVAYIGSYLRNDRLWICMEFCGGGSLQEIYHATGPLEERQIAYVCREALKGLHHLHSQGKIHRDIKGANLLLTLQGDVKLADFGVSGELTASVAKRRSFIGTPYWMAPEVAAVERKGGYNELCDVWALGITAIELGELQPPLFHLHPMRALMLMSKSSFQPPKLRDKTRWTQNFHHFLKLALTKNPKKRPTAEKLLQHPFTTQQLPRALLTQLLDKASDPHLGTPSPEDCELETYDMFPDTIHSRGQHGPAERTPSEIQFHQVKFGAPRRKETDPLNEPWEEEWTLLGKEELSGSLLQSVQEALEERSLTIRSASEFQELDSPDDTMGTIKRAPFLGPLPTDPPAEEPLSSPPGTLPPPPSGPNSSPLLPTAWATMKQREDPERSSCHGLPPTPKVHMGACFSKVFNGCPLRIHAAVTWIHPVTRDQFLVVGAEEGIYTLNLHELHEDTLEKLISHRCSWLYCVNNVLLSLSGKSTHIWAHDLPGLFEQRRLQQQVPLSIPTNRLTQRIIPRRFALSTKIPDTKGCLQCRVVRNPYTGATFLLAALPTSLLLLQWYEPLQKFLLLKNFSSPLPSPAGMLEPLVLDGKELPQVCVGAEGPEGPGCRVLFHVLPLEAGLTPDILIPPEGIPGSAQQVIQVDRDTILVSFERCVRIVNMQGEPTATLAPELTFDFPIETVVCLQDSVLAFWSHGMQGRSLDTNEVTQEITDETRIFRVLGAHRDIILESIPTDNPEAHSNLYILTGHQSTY
Sequence of Activated CDC42 kinase 1 (Q07912 whole entry, looked up): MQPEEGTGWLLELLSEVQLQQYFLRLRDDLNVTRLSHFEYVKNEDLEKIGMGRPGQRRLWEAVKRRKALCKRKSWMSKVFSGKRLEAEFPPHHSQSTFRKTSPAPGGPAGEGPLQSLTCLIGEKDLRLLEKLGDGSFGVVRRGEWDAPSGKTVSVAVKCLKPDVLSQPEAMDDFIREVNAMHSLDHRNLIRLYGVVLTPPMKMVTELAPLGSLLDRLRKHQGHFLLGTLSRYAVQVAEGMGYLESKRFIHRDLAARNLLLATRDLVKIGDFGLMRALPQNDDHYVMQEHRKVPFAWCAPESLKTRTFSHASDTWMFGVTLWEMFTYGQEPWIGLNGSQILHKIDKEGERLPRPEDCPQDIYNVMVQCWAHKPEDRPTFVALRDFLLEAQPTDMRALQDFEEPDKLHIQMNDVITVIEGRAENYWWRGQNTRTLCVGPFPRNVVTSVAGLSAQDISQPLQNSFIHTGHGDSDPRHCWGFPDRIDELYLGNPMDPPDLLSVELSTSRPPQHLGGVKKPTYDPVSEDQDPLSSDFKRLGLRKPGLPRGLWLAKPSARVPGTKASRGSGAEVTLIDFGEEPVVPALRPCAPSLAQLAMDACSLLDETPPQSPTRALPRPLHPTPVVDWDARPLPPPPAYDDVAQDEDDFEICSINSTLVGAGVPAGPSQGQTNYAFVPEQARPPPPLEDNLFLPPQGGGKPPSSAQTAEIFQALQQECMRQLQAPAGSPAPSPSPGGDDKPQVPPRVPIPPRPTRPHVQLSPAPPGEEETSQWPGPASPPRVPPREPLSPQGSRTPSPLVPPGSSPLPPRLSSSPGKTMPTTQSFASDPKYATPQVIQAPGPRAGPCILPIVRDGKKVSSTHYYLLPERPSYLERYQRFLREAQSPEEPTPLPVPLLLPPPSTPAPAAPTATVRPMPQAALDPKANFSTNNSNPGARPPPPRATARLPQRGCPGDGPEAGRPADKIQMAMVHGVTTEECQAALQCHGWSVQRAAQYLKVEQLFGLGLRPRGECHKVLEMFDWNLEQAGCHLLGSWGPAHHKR
Sequence of Ribosomal protein S6 kinase alpha-6 (Q9UK32 whole entry): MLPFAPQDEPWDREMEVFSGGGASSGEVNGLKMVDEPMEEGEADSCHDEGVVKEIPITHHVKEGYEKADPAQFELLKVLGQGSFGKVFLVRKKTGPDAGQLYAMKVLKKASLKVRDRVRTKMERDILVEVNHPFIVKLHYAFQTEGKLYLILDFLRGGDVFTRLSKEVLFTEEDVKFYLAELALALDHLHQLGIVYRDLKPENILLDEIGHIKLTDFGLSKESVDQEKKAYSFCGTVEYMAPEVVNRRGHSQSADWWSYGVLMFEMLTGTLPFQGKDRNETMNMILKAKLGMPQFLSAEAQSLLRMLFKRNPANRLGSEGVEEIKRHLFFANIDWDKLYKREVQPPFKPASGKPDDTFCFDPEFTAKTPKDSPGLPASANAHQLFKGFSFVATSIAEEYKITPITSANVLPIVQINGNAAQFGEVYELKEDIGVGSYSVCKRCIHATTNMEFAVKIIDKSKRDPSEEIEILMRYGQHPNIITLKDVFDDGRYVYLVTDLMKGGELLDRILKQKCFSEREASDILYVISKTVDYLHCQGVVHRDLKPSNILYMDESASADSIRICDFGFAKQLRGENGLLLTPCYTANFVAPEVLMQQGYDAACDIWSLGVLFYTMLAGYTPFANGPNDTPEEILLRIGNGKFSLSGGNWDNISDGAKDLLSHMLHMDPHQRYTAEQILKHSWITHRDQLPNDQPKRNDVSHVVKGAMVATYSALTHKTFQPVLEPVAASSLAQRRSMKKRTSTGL
Sequence of Focal adhesion kinase 1 (Q05397 whole entry): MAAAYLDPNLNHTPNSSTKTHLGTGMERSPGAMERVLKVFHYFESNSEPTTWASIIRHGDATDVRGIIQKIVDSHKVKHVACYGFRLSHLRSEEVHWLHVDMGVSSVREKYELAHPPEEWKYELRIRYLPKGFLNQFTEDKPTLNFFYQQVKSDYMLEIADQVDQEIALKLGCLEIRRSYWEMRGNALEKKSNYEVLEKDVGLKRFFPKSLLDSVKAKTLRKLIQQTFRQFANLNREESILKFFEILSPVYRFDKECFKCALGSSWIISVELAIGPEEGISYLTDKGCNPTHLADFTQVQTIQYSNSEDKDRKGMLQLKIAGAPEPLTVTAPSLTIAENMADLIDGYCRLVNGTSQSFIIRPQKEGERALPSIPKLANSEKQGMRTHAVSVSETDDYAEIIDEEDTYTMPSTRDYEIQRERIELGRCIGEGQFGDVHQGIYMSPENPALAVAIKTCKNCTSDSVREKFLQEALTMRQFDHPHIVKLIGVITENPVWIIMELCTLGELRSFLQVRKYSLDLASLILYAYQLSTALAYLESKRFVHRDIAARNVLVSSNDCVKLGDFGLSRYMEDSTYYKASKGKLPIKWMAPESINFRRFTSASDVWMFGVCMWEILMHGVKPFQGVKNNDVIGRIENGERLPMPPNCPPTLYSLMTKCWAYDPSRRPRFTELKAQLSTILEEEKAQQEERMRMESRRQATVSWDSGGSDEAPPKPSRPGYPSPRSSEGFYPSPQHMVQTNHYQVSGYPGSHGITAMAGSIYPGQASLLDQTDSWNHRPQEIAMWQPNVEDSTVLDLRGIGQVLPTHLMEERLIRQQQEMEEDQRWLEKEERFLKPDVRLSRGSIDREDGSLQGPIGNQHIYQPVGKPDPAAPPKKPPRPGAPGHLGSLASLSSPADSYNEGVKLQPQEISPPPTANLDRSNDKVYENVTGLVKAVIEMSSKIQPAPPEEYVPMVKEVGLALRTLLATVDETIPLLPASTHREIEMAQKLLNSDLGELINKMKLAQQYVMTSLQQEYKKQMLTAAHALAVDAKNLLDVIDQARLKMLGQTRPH

AUC [1]: 3020 ng·h/mL | clearance [2]: 29 mL/min/kg | Vd [3]: 1.8 L/kg | clearance [4]: 17 mL/min/kg | Vd [5]: 1.3 L/kg | half-life [6]: 2.4 h | clearance [7]: 40 mL/min/kg | AUC [8]: 409 ng·h/mL | clearance [9]: 28 mL/min/kg | Vd [10]: 2.9 L/kg | Cmax [11]: 2750 ng/mL | AUC [12]: 21400 ng·h/mL | Cmax [13]: 880 ng/mL | half-life [14]: 2.3 h | Cmax [15]: 599 ng/mL | AUC [16]: 4830 ng·h/mL | bioavailability [17]: 50% | Tmax [18]: 0.8 h | half-life [19]: 3.3 h | AUC [20]: 2130 ng·h/mL | bioavailability [21]: 52% | Cmax [22]: 170 ng/mL | Tmax [23]: 4.7 h | Cmax [24]: 3050 ng/mL | concentration at 2 h [25]: 1960 ng/mL | concentration at 24 h [26]: 100 ng/g | IC50 (Focal adhesion kinase 1): 133 nM | IC50 [27]: 99 nM | inhibition [28]: > 90% | inhibition [29]: > 90% | inhibition [30]: > 90% | inhibition (Activated CDC42 kinase 1): > 90% | inhibition [31]: > 90% | inhibition [32]: > 90% | inhibition [33]: > 90% | inhibition [34]: > 90% | inhibition [35]: > 90%
Structure (SMILES): COc1c(Nc2ncc(Cl)c(N[C@H]3[C@@H](C(N)=O)[C@@H]4C=C[C@H]3C4)n2)ccc2c1CC[C@@H](N1CCOCC1)CC2
